Assay results of several laboratories.
Lines come from different studies, so protocols differ.
Method: competition with immobilised ligand
RPS6KA6 C-terminal kinase domain: Ribosomal protein S6 kinase alpha-6, C-terminal kinase domain (RPS6KA6, Homo sapiens, UniProt Q9UK32)
RPS6KA6 N-terminal kinase domain: Ribosomal protein S6 kinase alpha-6, N-terminal kinase domain (RPS6KA6, Homo sapiens, UniProt Q9UK32)

O=C(Nc1c[nH]nc1C(=O)NC1CCNCC1)c1cc(F)cc(F)c1  remaining binding (RPS6KA6 C-terminal kinase domain; binding; 1 µM): 100%
F[C@@H]1CCN(c2nccc(-c3cnn4ncccc34)n2)C1  remaining binding (RPS6KA6 C-terminal kinase domain; binding; 1 µM): 92%
O=C(NCC1CCOCC1)c1n[nH]cc1NC(=O)c1c(F)cccc1F  remaining binding (RPS6KA6 N-terminal kinase domain; binding; 1 µM): 41%
c1cncc(-c2cccc(Nc3nccc(NC4CCCCC4)n3)c2)c1  remaining binding (RPS6KA6 N-terminal kinase domain; binding; 10 µM): 50%
CNC(=O)[C@@H]1CC[C@@H](n2c(-c3ccc4cnccc4c3)nc3ccc(C(=O)NCc4cccc(C(N)=O)c4)cc32)C1  remaining binding (RPS6KA6 C-terminal kinase domain; binding; 1 µM): 97%
O=C(NCCCN1CCOCC1)c1ccc(Nc2ncc(Cl)c(-c3ccc(Cl)s3)n2)cc1  remaining binding (RPS6KA6 N-terminal kinase domain; binding; 1 µM): 72%
N[C@H]1CCN(c2nccc(-c3cnn4ncccc34)n2)C1  remaining binding (RPS6KA6 C-terminal kinase domain; binding; 1 µM): 86%
COc1cnc(Nc2cccc(S(N)(=O)=O)c2)nc1N1CCN(c2ccccc2)C(=O)C1  remaining binding (RPS6KA6 C-terminal kinase domain; binding; 1 µM): 92%
O=C(c1ccc(Nc2ncc(Cl)c(-c3ccc(Cl)s3)n2)cc1)N1CCC(N2CCCC2)CC1  remaining binding (RPS6KA6 C-terminal kinase domain; binding; 1 µM): 83%
CCN1CCN(Cc2ccc(C(=O)Nc3ccc(C)c(Oc4ccc5c(c4)CC(=O)N5)c3)cc2C(F)(F)F)CC1  remaining binding (RPS6KA6 C-terminal kinase domain; binding; 1 µM): 89%
CN(C)c1nccc(-c2cnc3ncccn23)n1  remaining binding (RPS6KA6 C-terminal kinase domain; binding; 1 µM): 90%
CN([C@@H]1CCc2c(CC(=O)O)c3ccccc3n2C1)S(=O)(=O)c1ccc(F)cc1  remaining binding (RPS6KA6 C-terminal kinase domain; cell-free assay; 1 µM): 100%
O=C(NCCCN1CCOCC1)c1ccc(Nc2nccc(-c3cc4ccccc4s3)n2)cc1  remaining binding (RPS6KA6 C-terminal kinase domain; binding; 1 µM): 35%
COc1ccc2c(c1)O[C@@H](c1ccc(OC)c(OC)c1)C[C@H]2NC(=O)C1(c2ccc3c(c2)OC(F)(F)O3)CC1  remaining binding (RPS6KA6 N-terminal kinase domain; cell-free assay; 1 µM): 84%
COc1ncc2cc3ccccc3nc2c1C#N  remaining binding (RPS6KA6 C-terminal kinase domain; cell-free assay; 5 µM): 73%
COc1cnc(Nc2cccc(S(N)(=O)=O)c2)nc1N1CCN(c2ccccc2)CC1  remaining binding (RPS6KA6 N-terminal kinase domain; binding; 1 µM): 73%
C[C@@H]1CN(c2cc(-c3nn(C)c4ccc(OC5(C)CC5)cc34)ncn2)C[C@H](C)O1  remaining binding (RPS6KA6 C-terminal kinase domain; cell-free assay; 1 µM): 79%
COc1ccnn2ncc(-c3ccnc(N(C)C)n3)c12  remaining binding (RPS6KA6 C-terminal kinase domain; binding; 1 µM): 100%
Cc1cnc(Nc2ccc(C(=O)N3CCC(N4CCCC4)CC3)cc2)nc1-c1cc2ccccc2s1  remaining binding (RPS6KA6 N-terminal kinase domain; binding; 1 µM): 30%
CC1CCCN1c1nccc(-c2cnn3ncccc23)n1 (centres unmarked)  remaining binding (RPS6KA6 N-terminal kinase domain; binding; 1 µM): 99%
Cn1nc(C(F)(F)F)cc1-c1cnc(N2CCc3cc(S(=O)(=O)Nc4c(F)cc(Cl)cc4F)cc(N4CCCC4=O)c32)nc1  remaining binding (RPS6KA6 N-terminal kinase domain; cell-free assay; 1 µM): 85%
Cc1cnn2ncc(-c3ccnc(N(C)C)n3)c2c1  remaining binding (RPS6KA6 C-terminal kinase domain; binding; 1 µM): 100%
Cc1cc(-n2nc(Cc3cc(F)cc(C(F)(F)F)c3)nc2C)ccc1C(N)=O  remaining binding (RPS6KA6 N-terminal kinase domain; cell-free assay; 1 µM): 89%
CN(c1nccc(-c2cnn3ncccc23)n1)C1CC1  remaining binding (RPS6KA6 C-terminal kinase domain; binding; 1 µM): 100%
CCCCN(CCCC)C(=O)CN1C[C@@H](c2cc(OC)c3c(c2)OCO3)[C@H](C(=O)O)[C@H]1CC(C)(C)CCC  remaining binding (RPS6KA6 N-terminal kinase domain; cell-free assay; 1 µM): 96.6%
O=C(c1ccc(Nc2ncc(Cl)c(-c3cc4ccccc4s3)n2)cc1)N1CCC(N2CCCC2)CC1  remaining binding (RPS6KA6 C-terminal kinase domain; binding; 1 µM): 89%
NS(=O)(=O)c1cc(NC(=O)C2(c3ccccc3Cl)CC2)ccc1Oc1cccc(Cl)c1  remaining binding (RPS6KA6 N-terminal kinase domain; cell-free assay; 1 µM): 100%
O=C(c1ccc(Nc2nccc(-c3cc4ccccc4s3)n2)cc1)N1CCC(N2CCCC2)CC1  remaining binding (RPS6KA6 N-terminal kinase domain; binding; 1 µM): 98%
CN(C)c1nccc(-c2cnn3ncccc23)n1  remaining binding (RPS6KA6 N-terminal kinase domain; binding; 1 µM): 92%
FC(F)(F)Oc1cccc(-c2cnc3ccc(-c4ccncc4)nn23)c1  remaining binding (RPS6KA6 C-terminal kinase domain; binding; 5 µM): 34%
O=C(O)[C@H]1[C@H](Cn2nnc3ccccc3c2=O)CC[C@@H]1C(=O)c1ccc(OCCC2CCOCC2)cc1  remaining binding (RPS6KA6 C-terminal kinase domain; cell-free assay; 1 µM): 97%
Nc1ncc2c(n1)-c1c([nH]c3ccc(C#CC4CC4)cc13)CCCC2  remaining binding (RPS6KA6 N-terminal kinase domain; binding; 1 µM): 78%
